# Activity calls are given as the source filed them. The calls are words filed in the database; no cut-off is given here.
# Columns and labels:
# [1] = target: Sigma intracellular receptor 2 (Homo sapiens, UniProt Q5BJF2); assay: Displacement of [3H]-ditolylguanidine from human Sigma 2 receptor by radioligand displacement assay
# In short: (§1)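 Radioligand displacement with [3H]-ditolylguanidine as the S2R label. Cold (+)-pentazocine is included to mask S1R sites. Results are reported as Ki.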
# [2] = target: Sigma non-opioid intracellular receptor 1 (Homo sapiens, UniProt Q99720); assay: Displacement of [3H]-pentazocine from human Sigma 1 receptor by radioligand displacement assay
# In short: (§2)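 S1R labelled selectively with [3H]-(+)pentazocine in a radioligand displacement assay. Affinity is expressed as inhibition constant (Ki).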
# SH-SY5Y [3] = assay: Neuroprotective activity against NMDA-induced cell death in human SH-SY5Y cells at 0.1 to 0.5 uM incubated for 24 hrs by MTT assay relative to control; format: functional
# SH-SY5Y [4] = assay: Neuroprotective activity against rotenone-induced cell death in human SH-SY5Y cells at 1 uM incubated for 24 hrs by MTT assay; format: functional, cell-based
# In short: (§3)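 Rotenone 25 μM is the toxic insult to SH-SY5Y cells, with test compound at 1.0 or 5.0 μM. Protection is reported as % cell viability, mean ± SD of three independent experiments.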
# SH-SY5Y [5] = assay: Neuroprotective activity against NMDA-induced cell death in human SH-SY5Y cells at 0.1 uM in presence of PB212 incubated for 24 hrs by MTT assay; format: functional, cell-based
# In short: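 SH-SY5Y cells are exposed to NMDA 250 μM together with compound at 0.1 μM. This is done with and without the S1R antagonist PB212 (5 μM). Data are % cell viability, mean ± SD of three independent experiments.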
# SH-SY5Y [6] = assay: Neuroprotective activity against NMDA-induced cell death in human SH-SY5Y cells at 5 uM incubated for 24 hrs by MTT assay; format: functional, cell-based
# In short: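 SH-SY5Y neuroblastoma cells are incubated 24 h with NMDA 250 μM and compound at 0.1, 0.5, 1.0 or 5.0 μM. Memantine serves as positive control. Read-out is % cell viability, mean ± SD of three independent experiments.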
# SH-SY5Y [7] = assay: Neuroprotective activity against rotenone-induced cell death in human SH-SY5Y cells at 5 uM in presence of PB212 incubated for 24 hrs by MTT assay; format: functional, cell-based
# In short: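 SH-SY5Y cells receive rotenone 25 μM plus the S1R antagonist PB212 (5 μM) and compound at 1.0 or 5.0 μM. Output is % cell viability, mean ± SD of three independent experiments.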
# SH-SY5Y [8] = assay: Neuroprotective activity against NMDA-induced cell death in human SH-SY5Y cells at 0.5 to 1 uM incubated for 24 hrs by MTT assay relative to control; format: functional
# [9] = Displacement of [3H][…]-DTG from sigma 2 receptor in guinea pig brain cortex membranes after 150 mins by liquid scintillation counter method; format: cell membranes, Cavia porcellus; in short: as §1
# SH-SY5Y [10] = assay: Neuroprotective activity against oligomycin-induced cell death in human SH-SY5Y cells at 5 uM incubated for 24 hrs by MTT assay relative to control; format: functional
# In short: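 SH-SY5Y cells were exposed to oligomycin (2.5 μM) as the toxic stimulus in the presence of test compound. Protection was scored as % cell viability.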
# SH-SY5Y [11] = assay: Neuroprotective activity against rotenone-induced cell death in human SH-SY5Y cells at 5 uM incubated for 24 hrs by MTT assay; format: functional, cell-based; in short: as §3
# Cavia porcellus = organism: Cavia porcellus; assay: Selectivity index, ratio of Ki for sigma 1 receptor in guinea pig brain cortex membranes to Ki for sigma 2 receptor in guinea pig brain cortex membranes; format: cell membranes
# [12] = target: Sigma non-opioid intracellular receptor 1 (Cavia porcellus, UniProt Q60492); assay: Displacement of [3H](+)-pentazocine from sigma 1 receptor in guinea pig brain cortex membranes after 150 mins by scintillation counting analysis; format: cell membranes; in short: as §2
# [13] = target: T1, Glutamate NMDA receptor (Rattus norvegicus) (UniProt P35439+Q00959+Q00960+Q00961+Q62645+Q8VHN2+Q9R1M7); assay: Negative allosteric modulator of NMDA receptor assessed as NMDA-induced current in Sprague-Dawley rat Primary cortical neuron at 0.1 uM by whole cell patch clamp method relative to control; format: cell-based; details: Cortical neurone
# In short: (§4)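 Whole-cell patch clamp on cortical neurons in primary culture. Currents are evoked by NMDA 100 μM plus glycine 1 μM, with the compound applied at increasing concentrations. The effect is expressed as % of the control current, mean ± SE of n cells.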
# [14] = target: T1, Glutamate NMDA receptor (Rattus norvegicus); assay: Negative allosteric modulator of NMDA receptor assessed as NMDA-induced current in Sprague-Dawley rat Primary cortical neuron at 10 uM by whole cell patch clamp method relative to control; format: cell-based; details: Cortical neurone; in short: as §4
# [15] = target: T1, Glutamate NMDA receptor (Rattus norvegicus); assay: Negative allosteric modulator of NMDA receptor assessed as NMDA-induced current in Sprague-Dawley rat Primary cortical neuron at 1 uM by whole cell patch clamp method relative to control; format: cell-based; details: Cortical neurone; in short: as §4
# Chain of Sigma intracellular receptor 2 (Q5BJF2 whole entry): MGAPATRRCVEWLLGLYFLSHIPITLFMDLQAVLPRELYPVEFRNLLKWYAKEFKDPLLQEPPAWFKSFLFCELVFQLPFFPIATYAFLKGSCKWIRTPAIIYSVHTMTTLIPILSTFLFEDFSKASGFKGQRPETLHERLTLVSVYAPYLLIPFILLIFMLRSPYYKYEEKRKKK
# Chain of Sigma non-opioid intracellular receptor 1 (Homo sapiens, UniProt Q99720) (Q99720 whole entry): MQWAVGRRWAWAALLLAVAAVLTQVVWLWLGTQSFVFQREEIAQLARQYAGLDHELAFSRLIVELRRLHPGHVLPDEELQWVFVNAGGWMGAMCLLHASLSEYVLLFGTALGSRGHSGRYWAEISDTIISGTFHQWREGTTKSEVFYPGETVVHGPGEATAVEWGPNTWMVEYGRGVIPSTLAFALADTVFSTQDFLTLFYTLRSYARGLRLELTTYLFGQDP
# Chain of Sigma non-opioid intracellular receptor 1 (Cavia porcellus, UniProt Q60492) (Q60492 whole entry): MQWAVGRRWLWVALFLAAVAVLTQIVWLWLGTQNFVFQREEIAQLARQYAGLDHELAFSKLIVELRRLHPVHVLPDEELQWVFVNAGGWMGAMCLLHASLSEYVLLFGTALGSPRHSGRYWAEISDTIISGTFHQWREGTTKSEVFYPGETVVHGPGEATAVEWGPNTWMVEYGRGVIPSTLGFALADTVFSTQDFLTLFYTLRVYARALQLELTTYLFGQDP
Ki [1] [nM],Ki [2] [nM],SMILES,other results
107,68,c1ccc(CC2CCN(C[C@@H]3CS[C@@]4(CCCCc5ccccc54)S3)CC2)cc1,–
182,5.4,CC1(C)OCC(CN2CCN(Cc3ccccc3)CC2)O1 (configuration not stated),–
8.1,1.7,c1ccc(CC2CCN(CC3CSC4(CCCCCC4)S3)CC2)cc1 (configuration not stated),–
158,195,c1ccc(CC2CCN(C[C@H]3CS[C@@]4(CCCCc5ccccc54)S3)CC2)cc1,–
30,71,c1ccc(CC2CCN(C[C@@H]3CS[C@]4(CCc5ccccc54)S3)CC2)cc1,–
–,–,O=C(O)C(=O)O.c1ccc(CN2CCN(CC3CSC4(CCCCC4)O3)CC2)cc1 (configuration not stated),Ki [9]: 91 nM; Activity (SH-SY5Y [4]): Active; Activity (SH-SY5Y [10]): >60%; Activity (SH-SY5Y [11]): Active; Ratio Ki (Cavia porcellus): 72; Activity (SH-SY5Y [6]): inactive; Activity (SH-SY5Y [8]): 72 - 75%; Activity (SH-SY5Y [7]): inactive; Ki [12]: 1.3 nM
85,68,C[C@]1(c2ccccc2)SC[C@H](CN2CCC(Cc3ccccc3)CC2)S1,–
–,–,O=C(O)C(=O)O.c1ccc(CC2CCN(CC3CSC4(CCCCC4)S3)CC2)cc1 (configuration not stated),Ki [9]: 5 nM; Activity (SH-SY5Y [3]): >85%; Activity (SH-SY5Y [4]): Active; Activity (SH-SY5Y [6]): inactive; Activity (SH-SY5Y [7]): inactive; Ki [12]: 12 nM
–,–,O=C(O)C(=O)O.c1ccc(CN2CCN(CC3COC4(CCCCC4)O3)CC2)cc1 (configuration not stated),Ki [9]: 35 nM; Activity (SH-SY5Y [3]): >85%; Activity (SH-SY5Y [4]): Active; inhibition [13]: 34%; inhibition [14]: 110%; Activity (SH-SY5Y [11]): Active; inhibition [15]: 18%; Ratio Ki (Cavia porcellus): 47; Activity (SH-SY5Y [6]): inactive; Activity (SH-SY5Y [7]): inactive
63,76,C[C@]1(c2ccccc2)SC[C@@H](CN2CCC(Cc3ccccc3)CC2)S1,–
71,54,c1ccc(CC2CCN(CC3CSC4(S3)c3ccccc3-c3ccccc34)CC2)cc1 (configuration not stated),–
93,129,c1ccc(CC2CCN(C[C@@H]3CS[C@]4(CCCc5ccccc54)S3)CC2)cc1,–
65,107,c1ccc(CC2CCN(C[C@H]3CS[C@]4(CCc5ccccc54)S3)CC2)cc1,–
6.2,0.6,CC1(C)OCC(CN2CCC(Cc3ccccc3)CC2)O1 (configuration not stated),–
87,52,c1ccc(CC2CCN(C[C@@H]3CS[C@@]4(CCCc5ccccc54)S3)CC2)cc1,–
3,4.2,c1ccc(CC2CCN(CC3CSC4(CCCC4)S3)CC2)cc1 (configuration not stated),–
0.59,2,CC1(C)SCC(CN2CCC(Cc3ccccc3)CC2)S1 (configuration not stated),–
3.3,0.6,CC1(C)SCC(CN2CCN(Cc3ccccc3)CC2)S1 (configuration not stated),–
–,–,CC12CC3CC(C)(C1)CC(N)(C3)C2,Activity (SH-SY5Y [6]): inactive

SMILES,Ki [1] [nM],Ki [2] [nM],other results
O=C(O)C(=O)O.O=C(O)C(=O)O.c1ccc(CN2CCN(CC3CSCS3)CC2)cc1 (configuration not stated),90,2.1,Activity (SH-SY5Y [3]): >85%; Activity (SH-SY5Y [4]): Active; Activity (SH-SY5Y [5]): inactive; Activity (SH-SY5Y [6]): inactive; Activity (SH-SY5Y [7]): inactive
O=C(O)C(=O)O.c1ccc(CC2CCN(CC3CSCS3)CC2)cc1 (configuration not stated),12,0.5,Activity (SH-SY5Y [6]): inactive; Activity (SH-SY5Y [8]): 72 - 75%

# From ChEMBL document CHEMBL4613319, “Novel Dithiolane-Based Ligands Combining Sigma and NMDA Receptor Interactions as Potential Neuroprotective Agents” (ACS Med Chem Lett, 2020)
